Values after ≈ are worked out from the molar mass of the structure shown.
What was measured:
Enterococcus faecalis [1] = test: Antibacterial activity against vancomycin-resistant Enterococcus faecalis NCTC 12201 after 20 hrs by broth microdilution method; assay type: functional; conditions: NCTC 12201, 20 h
How it was run: (§1)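 Broth microdilution in Tryptic Soy Broth; growth read as OD600 after 20 h. MIC taken as the lowest drug concentration giving OD600 below 0.1. Run in triplicate.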

Staphylococcus aureus [2] = test: Antibacterial activity against methicillin-resistant Staphylococcus aureus EMRSA-15 after 20 hrs by broth microdilution method; assay type: functional; conditions: EMRSA-15, 20 h; how it was run: as §1
[3] = Cytotoxicity against human HeLa cells assessed as cell viability at 25 uM after 24 hrs by MTT assay; assay type: cell-based; conditions: read-out: Activity
How it was run: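 HeLa cells, 10000 per well, were grown at 37 °C in 5% CO2 and allowed to settle for 24 h. Compound was then added in triplicate for 24 h of continuous exposure. Viability was read by MTT colorimetry, with absorbance at 570 nm.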

Enterococcus faecium = test: Antibacterial activity against vancomycin-resistant Enterococcus faecium NCTC 12204 after 20 hrs by broth microdilution method; assay type: functional; conditions: NCTC 12204, 20 h; how it was run: as §1
Staphylococcus aureus [4] = test: Antibacterial activity against methicillin-sensitive Staphylococcus aureus ATCC 9144 after 20 hrs by broth microdilution method; assay type: functional; conditions: ATCC 9144, 20 h
How it was run: (§2)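 Broth microdilution in Tryptic Soy Broth, done in triplicate. Growth was read as OD600 after 20 h. MIC is the lowest drug concentration giving OD600 below 0.1.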

Staphylococcus aureus [5] = test: Antibacterial activity against methicillin-resistant Staphylococcus aureus MRSA252 after 20 hrs by broth microdilution method; assay type: functional; conditions: MRSA252, 20 h; how it was run: as §1
Enterococcus faecalis [6] = test: Antibacterial activity against vancomycin-sensitive Enterococcus faecalis NCTC 775 after 20 hrs by broth microdilution method; assay type: functional; conditions: NCTC 775, 20 h; how it was run: as §2

Compound	MIC (Enterococcus faecalis [1]) [µg/mL]	MIC (Staphylococcus aureus [2]) [µg/mL]	viability at 24 h, 25 µM [3] [%]	MIC (Enterococcus faecium) [µg/mL]	MIC (Staphylococcus aureus [4]) [µg/mL]	MIC (Staphylococcus aureus [5]) [µg/mL]	MIC (Enterococcus faecalis [6]) [µg/mL]
COC(=O)c1ccc2c(c1)nc(C)n2-c1ccc(-c2cccc(NC(=O)c3ccc4nc(CCCN(C)C)[nH]c4c3)c2)cn1	> 128	> 128	–	–	–	–	–
Cc1nc2ccc(-c3cccc(-c4ccc(-n5c(C)nc6cc(C(=O)NCCCN(C)C)ccc65)nc4)c3)cc2[nH]1	64 (≈ 118 µM)	> 128	62	64 (≈ 118 µM)	> 128	> 128	64 (≈ 118 µM)

Source: ChEMBL document CHEMBL4011643, “Triaryl Benzimidazoles as a New Class of Antibacterial Agents against Resistant Pathogenic Microorganisms” (J Med Chem, 2017)
